Compounds with a hit are over-represented: about 4% of the library has one in this group of screens.
OX1R antag-1 – antagonists of human orexin 1 receptor (OX1R) | OX1R-expressing cells, FRET antagonist read-out | inhibition, % at 6.6 µM | 330,000 tested, 1.8% active | AID 485270; in the data active = inhibition mostly above about 38%, no sharp cut-off; inactive = mostly below about 40%;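 note: 0% = agonist challenge alone and 100% = reference antagonist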
Target sequence (O43613 whole entry, looked up): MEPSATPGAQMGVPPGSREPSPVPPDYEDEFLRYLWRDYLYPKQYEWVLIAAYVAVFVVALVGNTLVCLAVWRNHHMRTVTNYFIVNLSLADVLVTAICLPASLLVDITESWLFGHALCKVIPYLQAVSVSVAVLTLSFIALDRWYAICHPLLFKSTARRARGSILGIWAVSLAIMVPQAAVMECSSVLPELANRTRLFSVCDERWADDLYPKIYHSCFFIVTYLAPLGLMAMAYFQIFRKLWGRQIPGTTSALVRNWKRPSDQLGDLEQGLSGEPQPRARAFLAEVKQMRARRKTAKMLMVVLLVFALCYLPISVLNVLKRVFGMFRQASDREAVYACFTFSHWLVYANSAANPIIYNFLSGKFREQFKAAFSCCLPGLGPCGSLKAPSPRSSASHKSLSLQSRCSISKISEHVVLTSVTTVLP
TAAR1 antagonist – antagonists of human TAAR1; Q96RJ0; CHO RD-HGA16 TAAR1, Fluo-8 calcium fluorescence, antagonist; inhibition, % at 3 µM; 360,000 tested, 1.5% active; AID 624466;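 active = inhibition above a per-plate cutoff, the mean inhibition of test compounds on that plate plus 3 SD, cut at about 49% in these data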;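 note: 0% = DMSO plus EC80 beta-PEA response and 100% = DMSO alone without agonist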
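Assay system: RD-HGA16 CHO cells with stable hTAAR1 and Gα16 / Reagent: EC80 β-phenethylamine stimulus / Doses: 3 µM, single point / Timing: dye loading 75 min at 37 °C, then 30 min room temperature / Measured by: Fluo-8 intracellular calcium dye fluorescence, real-time kinetic reads / Controls: vehicle wells and EC80 agonist wells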
CHO parental Ca – counter-screen: ATP calcium response change in parental CHO cells; AID 463079; parental CHO-K1, ATP-induced calcium, Fluo-8 fluorescence; 330,000 tested, 0.63% active; inhibition, % at 5.6 µM;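 active = inhibition above that plate's mean sample inhibition plus 3 SD, cut at about 26% in these data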;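 note: 0% = ATP-challenged DMSO wells and 100% = DMSO wells without ATP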
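Test system: untransfected parental CHO cell line; also added: ATP stimulus; dosing: 5.6 µM, single dose; signal: calcium-sensitive Fluo-8 fluorescence; measure: percent inhibition of ATP-evoked calcium rise, normalized to controls; benchmarks: low control ATP plus DMSO, high control DMSO only; replication: one well per compound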
TAAR1 ag – human TAAR1 agonism | CHO RD-HGA16 TAAR1, Fluo-8 calcium fluorescence; vehicle wells 0%, saturating PEA agonist 100% | activation, % at 3 µM | 360,000 tested, 0.99% active | AID 624467;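 active = activation above the mean activation of all test compounds in the run plus 3 SD, cut at about 38% in these data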
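Test system: RD-HGA16 (CHO) cells co-expressing Gα16 and hTAAR1; dosing: one-point dosing at 3 µM (nominal); timing: 17-24 h seeding, 75 min 37 °C dye, 30 min RT; signal: kinetic Fluo-8 calcium fluorescence; read-out basis: % activation relative to PEA EC100 response; controls: DMSO and PEA EC100; replicates: n 1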
OX1R antag-2 – antagonists of human orexin 1 receptor | O43613 | CHO/OX1R cells, Fluo-8 calcium fluorescence, orexin A | inhibition, % at 5 µM | 330,000 tested, 0.43% active | AID 434989;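 active = inhibition above its plate's threshold, mean inhibition of all tested compounds on the plate plus 3 SD, cut at about 37% in these data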;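 note: 0% = orexin A challenge wells and 100% = SB-334867-A antagonist wells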
The depositor's hits bear a star; x = no result given.

SMILES | OX1R antag-1 | TAAR1 antagonist | CHO parental Ca | TAAR1 ag | OX1R antag-2
O=c1cc(-c2cccnc2)oc2c1ccc1ccccc12 | 36* | -5 | -3 | 6 | -12
CCN(C(=O)COc1cc(=O)n(CC)c2ccccc12)c1cc(Cl)ccc1OC | 25 | 49* | -11 | 8 | -34
CCS(=O)(=O)N1CCN(c2cc3c(cc2[N+](=O)[O-])n(C)c(=O)n3C)CC1 | 56 | 15 | -8 | 5 | -14
CCc1nc2ccc(C(=O)Nc3ccc(OC)c(OC)c3)cn2c1N(C)Cc1ccc(OC)cc1 | x | 43 | x | 3 | x
CSCCC(NC(=O)c1ccc(Cl)cc1Cl)C(=O)N(C)Cc1nc2ccccc2c(=O)[nH]1 (stereo not drawn) | x | -24 | x | -2 | x
CCOC(=O)c1c(NC(=O)CN2CCCc3ccccc32)sc(C)c1CC | 12 | -3 | -40 | 4 | -44
Fc1cccc(CNc2ncnc3cc(Cl)ccc23)c1F | 23 | 4 | -3 | 3 | -18
CC(C)(C)NS(=O)(=O)c1ccc(CCC(=O)Nc2cc(Cl)ccc2Oc2ccccc2)cc1 | 81* | 28 | 43* | 4 | 65*
Cn1c(=O)c2c(nc(NN=C3CCCC3)n2C)n(C)c1=O | 48* | 1 | -11 | 1 | -19
CCOC(=O)c1oc2cccc(OC(C)=O)c2c1C | 47 | 12 | 1 | 15 | 2
CC(=O)CSc1ccc(-c2nc3ccccc3[nH]2)cn1 | 13 | 13 | -13 | 4 | -19
CCc1nc2ccc(C(=O)NCCc3c[nH]c4ccccc34)cn2c1N(C)CCCc1ccccc1 | x | 18 | x | 0 | x
O=C(c1cc(-c2cccs2)nc2ccccc12)N1CCN(c2ccccc2O)CC1 | 7 | 58* | -5 | 26 | -10
CCN1CCN(S(=O)(=O)c2cc3c(cc2Cl)NC(=O)CO3)CC1 | 2 | 7 | 1 | 1 | -5
CS(=O)(=O)c1cccc(C(=O)Nc2cccc(-c3nc4ccccc4[nH]3)c2)c1 | 13 | 47 | -1 | 6 | -6
Cc1ccc(S(=O)(=O)N2CCC(=O)N(CCOCc3ccc(C(F)(F)F)cc3)CC2)cc1 | 45 | 5 | 49* | 9 | -20
C/C(=N\NC(=O)COc1ccccc1-c1ccccc1)c1ccc(O)cc1O | 13 | 50* | -18 | -1 | -12
CCOC(=O)c1c(NC(=S)Nc2ccccc2)sc(C)c1C | 38* | -7 | 2 | 2 | -37
COc1cccc(NC(=O)CN(C)C(=O)CN2C(=O)c3ccc([N+](=O)[O-])cc3C2=O)c1 | 48* | 4 | -13 | 0 | -2
Cc1cccc(Nc2nc(C)cc(C)n2)c1 | x | -28 | x | -1 | x
CCOc1ccc(OCCC(=O)N2CCN(S(=O)(=O)c3cccc(F)c3)CC2)cc1 | 18 | 5 | -10 | 0 | -24
CCOC(=O)c1cccc(NC(=O)COc2ccc([N+](=O)[O-])cc2)c1 | 36 | -3 | -9 | -3 | -28
O=C(O)c1cc([N+](=O)[O-])c(Sc2nc3ccccc3[nH]2)c([N+](=O)[O-])c1 | 19 | -19 | 0 | 12 | 2
COc1ccc(C(=O)CSc2nc3ncccc3[nH]2)cc1OC | 9 | -3 | -14 | 4 | -13
COc1ccc(C(C(O)C(=O)c2c[nH]c3ccccc23)N2CCN(c3ccc(OC)cc3)CC2)cc1 (stereo not drawn) | 1 | 9 | -8 | 38* | -5
SMILES | OX1R antag-1 | TAAR1 antagonist | CHO parental Ca | TAAR1 ag | OX1R antag-2
Cc1ccc2nc3c(cc(C(=O)NCc4ccccc4)c(=N)n3CCCn3ccnc3)c(=O)n2c1 | x | -10 | x | 1 | x
O=C(Cc1ccc([N+](=O)[O-])cc1)NCC1CCCO1 (stereo not drawn) | 23 | -6 | 0 | 0 | -2
CN(CC(=O)Nc1ccccc1Cl)C(=O)COC(=O)c1ccc([N+](=O)[O-])s1 | 43* | 9 | 0 | 1 | -10
O=C(c1ccc(CSc2nc3ccncc3[nH]2)cc1)N1CCN(c2cccc(Cl)c2)CC1 | 34* | 43 | 73* | 3 | 22
Cc1cccc(NC(=O)C2CCN(S(=O)(=O)c3cccc4nsnc34)CC2)c1 | 31 | 13 | 4 | 6 | 4
O=C(Nc1cnn(Cc2ccc(Cl)cc2)c1)c1ccc([N+](=O)[O-])cc1 | 16 | 13 | 64* | 21 | 14
CCN(CC)CCNC(=O)c1ccc(NC(=O)c2ccc(COc3ccccc3)cc2)cc1 | x | 52* | x | 4 | x
CCC1(c2ccccc2)NC(=O)N(CC(=O)N2CCc3ccccc32)C1=O (stereo not drawn) | 4 | 8 | -19 | 19 | -11
COC(=O)c1nnn(-c2cc(Cl)cc(Cl)c2)c1C(=O)OC | -2 | -26 | -3 | 3 | -6
CCN(Cc1ccccc1)C(=O)Cn1c(=O)n(CC(=O)NCc2ccco2)c(=O)c2sccc21 | 52* | 12 | -4 | 3 | -1
COC(=O)C1=C(C)N(Cc2ccc(C(F)(F)F)cc2)C(=NCc2ccc(OC)cc2)NC1c1ccccc1 (stereo not drawn) | x | 25 | x | 21 | x
CCCNC(=O)Cn1c(=O)/c(=C\c2ccc(-c3ccc([N+](=O)[O-])cc3)o2)s/c1=C\C(=O)C(C)(C)C | 12 | x | 59* | x | 75*
COc1ccc(C(O)c2nc(-c3cncnc3)cs2)cc1 (stereo not drawn) | x | 0 | x | 0 | x
CC1CCN(C(=O)COC(=O)c2ccc3c(c2)OCO3)CC1 | 34 | -4 | 5 | 2 | -18
COc1ccccc1CNC(=O)c1ccc2nc3[nH]c4ccccc4c3nc2c1 | 47* | 31 | -18 | 1 | 2
CCOC(=O)[C@]12CCC=C1N(Cc1ccc(Cl)cc1Cl)C(=O)[C@H](CC(=O)NCCCN1CCCC1=O)C2 | x | -11 | x | -1 | x
O=C(N/N=C\c1cn(-c2ccccc2)nc1-c1ccccc1)c1ccc2c(c1)OCO2 | 77* | 55* | -15 | 10 | -5
CCO/C(C)=N/n1c2nc3ccccc3nc2c2c(=O)n(CC(C)C)c(C)nc21 | 73* | 17 | -9 | 5 | -26
Cc1ccc(-n2nnnc2SCC(=O)N2CCCCC2)cc1 | 8 | 6 | -6 | 11 | -22
Cc1nn(CC(=O)NC2CCS(=O)(=O)C2)c(C)c1[N+](=O)[O-] (stereo not drawn) | 5 | -4 | 2 | 1 | 3
COc1ccc(Nc2oc(COc3ccc(C)cc3)nc2C#N)cc1 | 30 | 24 | 38* | 2 | 13
Cc1c(/C=C/C(=O)c2ccc(C(C)C)cc2)cnn1C | 19 | 2 | -22 | 0 | -21
O=Nc1c(O)n(Cc2cccc(Cl)c2)c2ccccc12 | 19 | -2 | 61* | 10 | 6
Cn1c(SCC2CCCO2)nnc1-c1ccc([N+](=O)[O-])cc1 (stereo not drawn) | 41* | -15 | -22 | 2 | -8
C=CCC1(CC=C)CCCN1C(=O)c1cc(COc2ccc(C)nc2)on1 | 20 | 22 | 52* | 0 | 7

High-throughput results as filed in PubChem BioAssay.
